MEKK2 mut-MEK5: signal of MEK5 binding to mutant human MEKK2 PB1 domain. percent response, % at 10 µM. actives 0.35% (n = 290,000). bead flow cytometry, Alexa488-MEK5 binding to MEKK2 mutant; in the data active means percent response above about 24%, passing the limit was not always enough
UBC13 inh: blocks human UBC13 polyubiquitin chain formation; TR-FRET; inhibition, % at 20 µM; actives 0.47% (n = 330,000); AID 485273; in the data active means inhibition above about 45%, passing the limit was not always enough; inconclusive means no clear call, values can overlap the other calls
Apaf1 inhib: blocks human Apaf-1 apoptosome activity; reconstituted apoptosome caspase-3 activity, DEVD-Rh110 fluorescence; inhibition, % at 20 µM; actives 0.71% (n = 330,000); AID 489030; active means inhibition of at least 40% at 20 µM;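 further: plate controls were DMSO wells for no effect and DEVD-CHO caspase inhibitor wells for full effect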
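Material: reconstituted apoptosome with Apaf-1, cytochrome c, caspase-9, procaspase-3, dATP. Technique: Rh110 fluorescence intensity. Buffer or medium: pH 7.5 Hepes buffer with CHAPS, BSA, DTT. Times: 30 min plus 50 min, RT.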
MEKK2 WT-MEK5: raises or lowers MEK5 binding to wildtype human MEKK2 PB1 domain; Q9Y2U5; bead flow cytometry, Alexa488-MEK5 binding to MEKK2 WT; actives lie on both sides; binding response (% of control), % at 10 µM; actives 1.1% (n = 290,000); AID 1531; in the data active means binding response below about 67% or above about 130%; inconclusive means no clear call, values can overlap the other calls; inactive means in between
MEKK3 PB1 HTS: MEKK3-MEK5 PB1 interaction, increase or decrease; Q99759; bead-based flow cytometry, Alexa488-MEK5 binding to MEKK3; actives lie on both sides; 0 = blocked by unlabeled MEK5, 100 = vehicle; AID 1529; binding response (% of control), % at 10 µM; actives 1.4% (n = 290,000);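 active means binding response more than 3 SD above or below the average of its plate-row segment, actives on both sides; inconclusive means wells at one plate position flagged as instrument error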;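 further: Alexa488 bead fluorescence after subtracting the streptavidin-only scavenger bead signal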
Apaf-1 inh conf2: confirmation of Apaf-1 inhibitors; shares compounds with Apaf1 inhib; reconstituted apoptosome, caspase-3 DEVD-Rh110 fluorescence; inhibition, % at 20 µM; actives 25% (n = 1,800);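 active means mean inhibition of at least 40% at 20 µM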;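 further: plate controls were DMSO wells for no effect and DEVD-CHO caspase inhibitor control wells for full effect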
Rh110 quench: interferes with Rh110 fluorescence, flagging false Apaf-1 inhibitors; activation (fluorescence interference), % at 20 µM; shares compounds with Apaf1 inhib; Rh110 fluorescence interference, quenched caspase reaction; 1,800 tested, under 10 active;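 active means signal rise of 40% or more at 20 µM, treated as a fluorescence artifact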
Fluor interf inh: counter-screen for Apaf-1 inhibitors: fluorescence interference, dose response; 460 tested, under 10 active; fluorescence interference counterscreen, Apaf-1 assay format; shares compounds with Apaf1 inhib; IC50, µM; call rule not given here
Starred values were filed as active, the others as inactive; ? = inconclusive; . = no result shown; ! = not active in a repeat. Hits are enriched below; roughly 2.9% of the tested compounds scored in any of these assays.

SMILES	MEKK2 mut-MEK5	UBC13 inh	Apaf1 inhib	MEKK2 WT-MEK5	MEKK3 PB1 HTS	Apaf-1 inh conf2	Rh110 quench	others
O=c1cccccc1NCc1ccccc1	-4	-18	45*	96	101	7	6
CCN1C(=NCCc2ccc(Br)cc2)N[C@@H](c2ccccc2)[C@H](C(=O)OC)[C@H]1C	.	31	45*	.	.	12	2
COc1cc(C(=O)NC(C)c2ccc(-n3ccnc3)cc2)cc(OC)c1C (centres undefined)	-3	6	41*	92	99	22	6
CCc1cccc2c(C(=O)CSc3nnc(C4CC4)o3)c[nH]c12	.	8	-1	.	.	.	.
Cc1cc(-c2ccccc2)nc(N/N=C/c2ccccc2)n1	4	2	15	103	99	.	.
CC(=O)c1ccc(OCCCC(=O)N2CCN(S(=O)(=O)c3ccc(C)cc3C)CC2)cc1	.	28	40*	.	.	32	0
COc1ccc(CCNC(=O)c2ccccc2)cc1	-4	-1	11	100	100	.	.
COc1ccc2c(c1)CC/C(=C\Nc1ccc3c(c1)OCO3)C2=O	-3	-28	78*	95	98	47*	4	Fluor interf inh=>100
O=C1C=C(Nc2ccccc2O)c2ccccc2C1=O	-1	-323	96*	102	101	93*	1	Fluor interf inh=>100
CNc1ccccc1C(C)(C)c1cc(-c2cccc([N+](=O)[O-])c2)no1	-3	4	7	93	100	.	.
c1ccc(-c2cn3nc4c(nc3n2)CCCC4)cc1	-4	-20	57*	95	92	27	4
COCc1[nH][nH]c(=O)c1C=Nc1ccccc1	.	-5	-4	.	.	.	.
COc1cccc(C(C)NC(=O)c2ccncc2)c1 (centres undefined)	4	0	-3	107	106	.	.
O=C(CN(C1CCCCC1)C1CCCCC1)N1CCc2ccccc2C1	0	15	17	95	96	.	.
CC(=O)N(/N=C1\Sc2ccccc2C1=O)c1cccc(C)c1	9	-53	86*	107	107	85*	5	Fluor interf inh=>100
CCOC(=O)/C(=N/Nc1ccccc1)c1csc(Nc2ccccc2)n1	2	2	-6	109	96	.	.
COCCCn1c(=O)c2sccc2n(Cc2ccc(C)cc2)c1=O	2	17	-2	104	103	.	.
N#Cc1c(N(CCO)CCO)nc(N)c2c(N)nc3c(c12)CC(=O)N3Cc1cccs1	-11	-1	73*	89	88	42*	12	Fluor interf inh=>100
CC(C)Oc1ccc(CNC(=O)CC(c2ccccc2)c2cc(Cl)ccc2O)cc1 (centres undefined)	-2	13	13	91	92	.	.
O=[N+]([O-])c1ccc(C2Oc3ccccc3C3CC(c4ccccc4)=NN32)s1 (centres undefined)	-2	.	.	95	100	.	.
Cc1ccc(NC(=O)COC(=O)C2CCN(c3ccc(C(F)(F)F)cn3)CC2)cc1	.	6	15	.	.	.	.
Cc1c(Cl)cnc(NC(=O)COC(=O)c2ccc([N+](=O)[O-])s2)c1Cl	14	-20	40*	118	108	33	0
COc1c(F)c(F)c(C(=O)O)c(Nc2ccc(C)cc2C)c1F	-1	-9	5	108	119	.	.
CCC(CC)c1nnc(NC(=O)CN2C(=O)c3ccccc3C2=O)s1	1	6	87*	101	97	4	-3
CCOc1cc(NC(=O)C2CCCO2)c(OCC)cc1NC(C)=O (centres undefined)	-9	-11	-1	93	92	.	.
SMILES	MEKK2 mut-MEK5	UBC13 inh	Apaf1 inhib	MEKK2 WT-MEK5	MEKK3 PB1 HTS	Apaf-1 inh conf2	Rh110 quench	others
CCN(CC)c1nc2ccccc2n2cnnc12	0	-13	12	99	98	.	.
CCN(c1ccccc1)S(=O)(=O)c1ccc(Cl)c(NC(=O)CN2CCN(C)CC2)c1	.	44	52*	.	.	18	6
COc1ccc(N/C=C2\CCc3ccccc3C2=O)cc1	-1	-67	79*	101	98	36	16
Cn1c(SCC(=O)Nc2ccc3nc(SCC(=O)N4CCCC4)sc3c2)nnc1-c1ccccc1	5	-10	66*	102	103	12	-2
CC(=O)C1=C(C)Nc2ncnn2C1c1ccc(Br)cc1 (centres undefined)	8	-3	-5	103	104	.	.
CCOc1ccc(/C=C/[N+](=O)[O-])c2ccccc12	-11	-44	80*	79	100	24	2
CCc1ccc(NC(=O)[C@H](Cc2c[nH]c3ccccc23)NC(=O)[C@@H]2Cc3ccccc3CN2)cc1	6	12	41*	116	101	18	1
O=C1NC(c2ccc(-c3ccccc3[N+](=O)[O-])o2)C(C(=O)c2ccc(F)cc2)C(O)(C(F)(F)F)N1 (centres undefined)	8	-23	51*	91	103	13	9
COc1ccc(C2CC(=O)N3CN(c4ccc(C)c(Cl)c4)CSC3=C2C#N)cc1 (centres undefined)	6	-17	47*	104	112	8	0
COc1ccc(CCN2C(=O)c3[nH]nc(-c4ccccc4O)c3C2c2cccc(Cl)c2)cc1 (centres undefined)	3	-7	41*	92	107	10	13
Cc1cccc(N2C(=O)c3ccc(C(=O)Nc4ccccn4)cc3C2=O)c1	-5	-4	6	104	99	.	.
CC(=O)N1CCN(C(=S)Nc2ccc(SC(F)F)cc2)CC1	2	-8	96*	102	98	14	11
CSc1nc(-c2ccccc2)nn1C(=O)c1ccccc1	.	6	5	.	.	.	.
COc1ccccc1CC1S/C(=N/N=C/c2ccco2)NC1=O (centres undefined)	-1	-5	3	97	106	.	.
Cc1ccccc1NC1=C/C(=N\S(=O)(=O)c2ccc(C(=O)O)cc2)c2ccccc2C1=O	-8	-164	97*	92	101	98*	3	Fluor interf inh=>100
COc1ccc2nc3cccc(OC)c3nc2c1	-13	-55	97*	70	57	27	1
CC1CCN(C2=C(NS(=O)(=O)c3ccccc3)C(=O)c3ccccc3C2=O)CC1	3	-62	60*	96	101	34	6
CC(=O)c1ccc(OCc2cc(C(=O)N3CCN(C4CCCC4)C(=O)C3)no2)cc1	5	-15	-1	109	104	.	.
CCOc1ccccc1NC(=O)CSc1nnc(CNC(=O)c2cc(OC)c(OC)c(OC)c2)o1	-2	-5	-2	103	100	.	.
COC(=O)c1ccc(NS(=O)(=O)c2cc(-c3cc(C)no3)ccc2OC)cc1	1	3	4	99	98	.	.
Cn1nccc1C(=O)Nc1cccc(S(=O)(=O)N2CCOCC2)c1	-1	0	-6	104	102	.	.

Bioassay records deposited in PubChem by several laboratories.
